# Data as given in ChEMBL document CHEMBL3045055, “Synthesis and antifungal activities of carabrol ester derivatives” (J Agric Food Chem, 2012).
# Tested on: Colletotrichum lagenaria
# Experiment: Antifungal activity against Colletotrichum lagenaria assessed as inhibition of spore germination at 24 +/- 1 degC for 8 hr (plant disease: on leaf and fruit)
# Format: functional, organism-based
# Outline: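 C. lagenarium isolate (Accession No. 36199, Agricultural Culture Collection of China) grown 2 weeks at 25 ± 1 °C on PDA. Conidia flooded off with sterile water, filtered through cheesecloth, and suspended in water with 0.1% (v/v) Tween 20 at 1.0 × 10^6 spore/mL by hemocytometer. Samples dissolved in methanol, diluted with sterile water to test solutions; spore germination inhibition read, IC50 derived.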
row,Structure (SMILES),IC50 [µg/mL]
1,C=C1C(=O)O[C@@H]2C[C@]3(C)C(CCC(C)OC(=O)c4cccc(Cl)c4)[C@@H]3C[C@H]12 (some centres undefined) [CARABRYL 3-CHLOROBENZOATE],26.7
2,"C=C1C(=O)O[C@@H]2C[C@]3(C)C(CCC(C)OC(=O)/C=C/C=C/C)[C@@H]3C[C@H]12 (some centres undefined) [CARABRYL 2,4-HEXADIENOATE]",8.41
3,C=C1C(=O)O[C@@H]2C[C@]3(C)C(CCC(C)OC(=O)c4ccc(Cl)cc4)[C@@H]3C[C@H]12 (some centres undefined) [CARABRYL 4-CHLOROBENZOATE],31.8
4,C=C1C(=O)O[C@@H]2C[C@]3(C)C(CCC(C)OC(=O)c4ccccc4Br)[C@@H]3C[C@H]12 (some centres undefined) [CARABRYL 2-BROMOBENZOATE],29.2
5,"C=C1C(=O)O[C@@H]2C[C@]3(C)C(CCC(C)OC(=O)c4cccc(OC)c4OC)[C@@H]3C[C@H]12 (some centres undefined) [CARABRYL 2,3-DIMETHOXYBENZOATE]",35.8
6,C=C1C(=O)O[C@@H]2C[C@]3(C)C(CCC(C)OC(=O)c4ccc(F)cc4)[C@@H]3C[C@H]12 (some centres undefined) [CARABRYL 4-FLUOROBENZOATE],21.2
7,C=C1C(=O)O[C@@H]2C[C@]3(C)C(CCC(C)OC(=O)Cc4cccc5ccccc45)[C@@H]3C[C@H]12 (stereo partly drawn) [CARABRYL ALPHA-NAPHTHYLACETATE],30.3
8,C=C1C(=O)O[C@@H]2C[C@]3(C)C(CCC(C)OC(=O)c4cccc5ccccc45)[C@@H]3C[C@H]12 (stereo partly drawn) [CARABRYL ALPHA-NAPHTHYLCARBOXYLATE],23.3
9,C=C1C(=O)O[C@@H]2C[C@]3(C)C(CCC(C)OC(=O)Cc4ccc(Br)cc4)[C@@H]3C[C@H]12 (some centres undefined) [CARABRYL 4-BROMOPHENYLACETATE],44.4
10,C=C1C(=O)O[C@@H]2C[C@]3(C)C(CCC(C)OC(C)=O)[C@@H]3C[C@H]12 (some centres undefined) [CARABRYL ACETATE],10.8
11,C=C1C(=O)O[C@@H]2C[C@]3(C)C(CCC(C)OC(=O)c4cccnc4)[C@@H]3C[C@H]12 (some centres undefined) [CARABRYL NICOTINATE],8.26
12,C=C1C(=O)O[C@@H]2C[C@]3(C)C(CCC(C)OC(=O)c4ccncc4)[C@@H]3C[C@H]12 (some centres undefined) [CARABRYL ISONICOTINATE],4.31
13,C=C1C(=O)O[C@@H]2C[C@]3(C)C(CCC(C)OC(=O)c4cccs4)[C@@H]3C[C@H]12 (some centres undefined) [CARABRYL 2-THIOPHENECARBOXYLATE],30.8
14,N#Cc1c(Cl)c(Cl)c(Cl)c(C#N)c1Cl [CHLOROTHALONIL],0.87
15,C=C1C(=O)O[C@@H]2C[C@]3(C)C(CCC(C)OC(=O)/C=C/c4ccc([N+](=O)[O-])cc4)[C@@H]3C[C@H]12 (some centres undefined),22.8
16,C=C1C(=O)O[C@@H]2C[C@]3(C)C(CCC(C)OC(=O)CCc4ccccc4)[C@@H]3C[C@H]12 (some centres undefined) [CARABRYL 3-PHENYLPROPANOATE],13.2
17,C=C1C(=O)O[C@@H]2C[C@]3(C)C(CCC(C)OC(=O)c4cccnc4Cl)[C@@H]3C[C@H]12 (some centres undefined) [CARABRYL 2-CHLORONICOTINATE],4.62
18,C=C1C(=O)O[C@@H]2C[C@]3(C)C(CCC(C)OC(=O)c4ccc(OC)cc4)[C@@H]3C[C@H]12 (some centres undefined) [CARABRYL 4-METHOXYBENZOATE],47.5
19,C=C1C(=O)O[C@@H]2C[C@]3(C)C(CCC(C)OC(=O)c4cccc(OC)c4)[C@@H]3C[C@H]12 (some centres undefined) [CARABRYL 3-METHOXYBENZOATE],49.4
20,C=C1C(=O)O[C@@H]2C[C@]3(C)C(CCC(C)OC(=O)c4cccc(Br)c4)[C@@H]3C[C@H]12 (some centres undefined) [CARABRYL 3-BROMOBENZOATE],36.7

row,Structure (SMILES),IC50 [µg/mL]
1,C=C1C(=O)O[C@@H]2C[C@]3(C)C(CCC(C)OC(=O)c4ccccc4C)[C@@H]3C[C@H]12 (some centres undefined) [CARABRYL 2-METHYLBENZOATE],52.3
2,C=C1C(=O)O[C@@H]2C[C@]3(C)C(CCC(C)OC(=O)c4cnc(C)cn4)[C@@H]3C[C@H]12 (some centres undefined),20.5
3,C=C1C(=O)O[C@@H]2C[C@]3(C)C(CCC(C)OC(=O)c4ccc(Br)cc4)[C@@H]3C[C@H]12 (some centres undefined) [CARABRYL 4-BROMOBENZOATE],31.3
4,C=C1C(=O)O[C@@H]2C[C@]3(C)C(CCC(C)OC(=O)c4ccccc4I)[C@@H]3C[C@H]12 (some centres undefined) [CARABRYL 2-IODOBENZOATE],39
5,C=C1C(=O)O[C@@H]2C[C@]3(C)C(CCC(C)OC(=O)CCCC)[C@@H]3C[C@H]12 (some centres undefined) [CARABRYL N-PENTANOATE],31.2
6,C=C1C(=O)O[C@@H]2C[C@]3(C)C(CCC(C)OC(=O)c4ccccc4OCC)[C@@H]3C[C@H]12 (some centres undefined) [CARABRYL 2-ETHOXYBENZOATE],41.6
7,C=C1C(=O)O[C@@H]2C[C@]3(C)C(CCC(C)OC(=O)c4ccccc4OC)[C@@H]3C[C@H]12 (some centres undefined) [CARABRYL 2-METHOXYBENZOATE],46.1
8,C=C1C(=O)O[C@@H]2C[C@]3(C)C(CCC(C)OC(=O)c4ccc(I)cc4)[C@@H]3C[C@H]12 (some centres undefined) [CARABRYL 4-IODOBENZOATE],33.5
9,C=C1C(=O)O[C@@H]2C[C@]3(C)C(CCC(C)OC(=O)CC)[C@@H]3C[C@H]12 (some centres undefined) [CARABRYL PROPANOATE],23.3
10,C=C1C(=O)O[C@@H]2C[C@]3(C)C(CCC(C)OC(=O)c4ccc(C(C)C)cc4)[C@@H]3C[C@H]12 (some centres undefined) [CARABRYL 4-ISOPROPYLBENZOATE],2.82
11,C=C1C(=O)O[C@@H]2C[C@]3(C)C(CCC(C)OC(=O)/C=C/c4ccc(OC)c(OC)c4)[C@@H]3C[C@H]12 (some centres undefined),25.1
12,C=C1C(=O)O[C@@H]2C[C@]3(C)C(CCC(C)OC(=O)/C=C/c4ccccc4)[C@@H]3C[C@H]12 (some centres undefined) [CARABRYL 3-PHENYLACRYLATE],33.2
13,C=C1C(=O)O[C@@H]2C[C@]3(C)C(CCC(C)OC(=O)CCCCCCCCCCC)[C@@H]3C[C@H]12 (some centres undefined) [CARABRYL LAURATE],33.6
14,C=C1C(=O)O[C@@H]2C[C@]3(C)C(CCC(C)OC(=O)CCl)[C@@H]3C[C@H]12 (some centres undefined) [CARABRYL CHLOROACETATE],4.51
15,C=C1C(=O)O[C@@H]2C[C@]3(C)C(CCC(C)OC(=O)CCc4c[nH]c5ccccc45)[C@@H]3C[C@H]12 (some centres undefined) [CARABRYL 3-INDOLEPROPIONATE],12.8
16,"C=C1C(=O)O[C@@H]2C[C@]3(C)C(CCC(C)OC(=O)c4ccc(OC)c(OC)c4)[C@@H]3C[C@H]12 (some centres undefined) [CARABRYL 3,4-DIMETHOXYBENZOATE]",33
17,C=C1C(=O)O[C@@H]2C[C@]3(C)C(CCC(C)OC(=O)c4cccc(F)c4)[C@@H]3C[C@H]12 (some centres undefined) [CARABRYL 3-FLUOROBENZOATE],30.4
18,C=C1C(=O)O[C@@H]2C[C@]3(C)C(CCC(C)OC(=O)c4ccc(C#N)cc4)[C@@H]3C[C@H]12 (some centres undefined) [CARABRYL 4-CYANOBENZOATE],2.7
19,C=C1C(=O)O[C@@H]2C[C@]3(C)C(CCC(C)OC(=O)CCC)[C@@H]3C[C@H]12 (some centres undefined) [CARABRYL N-BUTYRATE],20.8
